Source: ChEMBL document CHEMBL1138220, “Synthesis and characterization of a novel liver-targeted prodrug of cytosine-1-beta-D-arabinofuranoside monophosphate for the treatment of hepatocellular carcinoma” (J Med Chem, 2006)
Values after ≈ are worked out from the molar mass of the structure shown.

Tests used:
[1] = Stability in phosphate buffer at pH 7.4 at 37 degC at 100 uM after 72 hrs; format: physicochemical; conditions: for remaining at 72 h, 100 µM: phosphate buffer, pH 7.4, read-out: Stability
Summary of the method: (§1)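 Prodrug at 100 µM in 10 mM phosphate buffer pH 7.4, held at 37 °C. Intact prodrug was quantified by C18 HPLC at 270 nm and expressed as % remaining at 24 h or 72 h.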

[2] = Aqueous solubility in citrate buffer at pH 4; format: physicochemical
Summary of the method: (§2)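 Each prodrug was dissolved at 10 mg/mL (pyridyl prodrugs at 200 mg/mL) in 100 mM citrate buffer pH 4.0 or 100 mM phosphate pH 7.4. Samples were sonicated 20 min, held ~10 min at room temperature, filtered through 0.45 µm, diluted 1:100 or 1:10000 in DMSO, then quantified by C18 HPLC (acetonitrile gradient, 40 °C, 270 nm).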

[3] = Aqueous solubility in phosphate buffer at pH 7.4; format: physicochemical; summary of the method: as §2
[4] = Stability in phosphate buffer at pH 7.4 at 37 degC at 100 uM after 24 hrs; format: physicochemical; conditions: for remaining at 24 h, 100 µM: phosphate buffer, pH 7.4, read-out: Stability; summary of the method: as §1
Liver [5] = experiment: Ratio of AUC for araCTP level in liver to bone marrow of Swiss Webster mouse; format: functional
Liver [6] = experiment: Ratio of AUC for araCTP level in liver to plasma of Swiss Webster mouse; format: functional
Liver [7] = experiment: Distribution of araCTP in Swiss Webster mouse liver at 100 mg/kg, ip measured as AUC (0-4h); format: ADME, organism-based; design: time < 5 hr, dose 100 mg/kg, route intraperitoneal; conditions: in vivo, 5 h
Summary of the method: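 Nonfasted male Swiss Webster mice were dosed i.p. at a molar equivalent of 100 mg/kg araC. Livers were taken at set times up to 4 h, snap-frozen, homogenized in 3 volumes of 10% PCA, centrifuged and neutralized with KOH/KHCO₃. AraCTP was measured and reported as AUC 0-4 h (nmol·h/g).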

Bone marrow = experiment: Distribution of araCTP in Swiss Webster mouse bone marrow at 100 mg/kg, ip measured as AUC (0-4h); format: ADME, organism-based; design: time < 5 hr, dose 100 mg/kg, route intraperitoneal; conditions: in vivo, 5 h
Summary of the method: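 Male Swiss Webster mice were given i.p. prodrug at a molar equivalent of 100 mg/kg araC. Bone marrow cell pellets collected up to 4 h were extracted with 12 volumes of 3% PCA, centrifuged 10 min and neutralized to pH 7-8 with KOH/KHCO₃. AraCTP was expressed as AUC 0-4 h; the lower limit of quantitation was 3 nmol·h/g.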

[8] = citrate buffer, read-out: Solubility
[9] = phosphate buffer, read-out: Solubility

SMILES	Stability ([1]; buffer, pH 7.4, 72 h, 100 µM, 72 h) [%]	solubility ([2]; buffer) [mg/mL]	solubility ([3]; buffer) [mg/mL]	Stability ([4]; buffer, pH 7.4, 24 h, 100 µM, 24 h) [%]	remaining at 72 h, 100 µM [1] [%]	solubility [2, 8] [mg/mL]	solubility [3, 9] [mg/mL]	remaining at 24 h, 100 µM [4] [%]	AUC (Liver [7]) [nmol·h/g]	AUC (Bone marrow) [nmol/g]	Ratio AUC (Liver [5])	Ratio AUC (Liver [6])
COC(=O)c1cccc([C@H]2CCOP(=O)(OC[C@H]3O[C@@H](n4ccc(N)nc4=O)[C@@H](O)[C@@H]3O)O2)c1 (some centres not stated)					23	10.3 (≈ 20.7 mM)	7.2 (≈ 14.5 mM)	60				
Nc1ccn([C@@H]2O[C@H](CO)[C@@H](O)[C@@H]2O)c(=O)n1 [CYTARABINE]									< 19.2	46	<0.42	<0.16
Nc1ccn([C@@H]2O[C@H](COP3(=O)OCC[C@H](c4cccnc4)O3)[C@@H](O)[C@@H]2O)c(=O)n1 (some centres not stated)					83	172 (≈ 391 mM)	176 (≈ 400 mM)	99				
Nc1ccn([C@@H]2O[C@H](COP3(=O)OCC[C@H](c4cccc(Cl)c4)O3)[C@@H](O)[C@@H]2O)c(=O)n1 (some centres not stated)					21	3.7 (≈ 7.81 mM)	1.7 (≈ 3.59 mM)	63				
Nc1ccn([C@@H]2O[C@H](COP3(=O)OCC[C@H](c4ccc(F)c(Cl)c4)O3)[C@@H](O)[C@@H]2O)c(=O)n1 (some centres not stated)					52	6.7 (≈ 13.6 mM)	3.2 (≈ 6.51 mM)	74				
Nc1ccn([C@@H]2O[C@H](COP3(=O)OCC[C@H](c4cc(Cl)cc(Cl)c4)O3)[C@@H](O)[C@@H]2O)c(=O)n1 (some centres not stated)					76	1.1 (≈ 2.16 mM)	0.5 (≈ 0.984 mM)	82				

Continued, in another order:

Stability ([1]; buffer, pH 7.4, 72 h, 100 µM, 72 h) [%]	solubility ([2]; buffer) [mg/mL]	solubility ([3]; buffer) [mg/mL]	Stability ([4]; buffer, pH 7.4, 24 h, 100 µM, 24 h) [%]	remaining at 72 h, 100 µM [1] [%]	solubility [2, 8] [mg/mL]	solubility [3, 9] [mg/mL]	remaining at 24 h, 100 µM [4] [%]	AUC (Liver [7]) [nmol·h/g]	AUC (Bone marrow) [nmol/g]	SMILES	Ratio AUC (Liver [5])	Ratio AUC (Liver [6])
90	> 200	> 200	92							Nc1ccn([C@@H]2O[C@H](COP3(=O)OCC[C@H](c4ccncc4)O3)[C@@H](O)[C@@H]2O)c(=O)n1 (stereo in doubt; 10i)		
				> 95	23.9 (≈ 54.3 mM)	7.1 (≈ 16.1 mM)	> 99	148.8	< 12	Nc1ccn([C@@H]2O[C@H](COP3(=O)OCC[C@@H](c4ccncc4)O3)[C@@H](O)[C@@H]2O)c(=O)n1 (some centres not stated)	>12	19.6
	37.9 (≈ 86.1 mM)	16.7 (≈ 37.9 mM)		> 97			> 99	68	< 12	Nc1ccn([C@@H]2O[C@H](COP3(=O)OCC[C@H](c4ccncc4)O3)[C@@H](O)[C@@H]2O)c(=O)n1 (stereo in doubt; 19R)	>7	19.4
				61	7.4 (≈ 14.9 mM)	5.7 (≈ 11.5 mM)	84			COC(=O)c1ccc([C@H]2CCOP(=O)(OC[C@H]3O[C@@H](n4ccc(N)nc4=O)[C@@H](O)[C@@H]3O)O2)cc1 (some centres not stated)		
				4			5			Nc1ccn([C@@H]2O[C@H](COP3(=O)OCC[C@H](c4ccc(Cl)cc4)O3)[C@@H](O)[C@@H]2O)c(=O)n1 (some centres not stated)		
				4			9			Nc1ccn([C@@H]2O[C@H](COP3(=O)OCC[C@H](c4ccc(Br)cc4)O3)[C@@H](O)[C@@H]2O)c(=O)n1 (some centres not stated)		
